Results taken from ChEMBL document CHEMBL4680189, “Immunosuppressive properties of amino acid and peptide derivatives of mycophenolic acid” (Eur J Med Chem, 2020).
Activity calls are given as the source filed them. The calls are words filed in the database; no cut-off is given here. Where a SMILES comes first, the peptide text is derived from it. [ ]: non-standard residue; d: D form. The star is where a group is joined. Mycophenolyl = COc1c(C)c2c(c(O)c1C/C=C(\C)CCC(=O)*)C(=O)OC2; Arg(NO2) = N=C(NCCC[C@H](N)C(=O)O)N[N+](=O)[O-]; βAla = NCCC(=O)O

Assays:
Jurkat [1] = assay: Immunosuppression-mediated cytotoxicity against human Jurkat T cells assessed as reduction in cell viability incubated for 48 hrs by MTT assay; type: cell-based
Outline: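 Jurkat cells in RPMI-1640 with 10% FBS and P/S, 50×10^3 cells/well, exposed in triplicate to serial dilutions from 1 mg/mL (DMSO/medium) for 48 h at 37 °C, 5% CO2. MTT (5 mg/ml) then added for 3 h. Formazan dissolved in 0.4 N HCl–isopropanol, absorbance read at 570 nm. IC50 from curve fitting; viability at 1 mg/mL used where IC50 could not be reached.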

[2] = Immunosuppression-mediated cytotoxicity against anti-CD3/anti-CD28-stimulated human PBMC cells assessed as reduction in cell viability incubated for 72 hrs by MTT assay; type: cell-based
Outline: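 PBMC from buffy coats of healthy donors, isolated on a Ficoll gradient with erythrocyte lysis. Plated at 50×10^3 cells/well with anti-CD3/anti-CD28, serial compound dilutions, in triplicate. Incubated 72 h, 37 °C, 5% CO2. MTT added for 3 h, formazan dissolved in acidified isopropanol (0.4 N HCl), A570 read. Three donors averaged; IC50 from curve fit.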

Jurkat [3] = assay: Immunosuppression-mediated antiproliferative activity against human Jurkat T cells assessed as inhibition of cell growth incubated for 48 hrs by VPD450 staining based flow cytometry; type: functional
Outline: (§1)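 Cells stained with VPD450 (2 μL of 1 mM dye per 10-30×10^6 cells in 1 mL PBS, 15 min, 37 °C), washed. PBMC: 50×10^3 cells/well with anti-CD3/anti-CD28, serial compound dilutions, 72 h. Jurkat: 50×10^3 cells/well, 48 h. 37 °C, 5% CO2, triplicate. Dye dilution by flow cytometry; EC50 from curve fit.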

[4] = Immunosuppression-mediated antiproliferative activity against anti-CD3/anti-CD28-stimulated human PBMC cells assessed as inhibition of cell growth incubated for 72 hrs by VPD450 staining based flow cytometry; type: functional; outline: as §1
[5] = Selectivity index, ratio of IC50 for cytotoxicity against human Jurkat T cells by MTT assay to EC50 for antiproliferative activity against human Jurkat T cells by VPD450 staining based flow cytometry
Outline: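 Jurkat IC50 from the 48 h MTT assay (50×10^3 cells/well, triplicate) divided by Jurkat EC50. […] Cells treated 48 h with serial dilutions, then dye dilution read by flow cytometry and fitted.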

[6] = Selectivity index, ratio of IC50 for cytotoxicity against human PBMC by MTT assay to EC50 for antiproliferative activity against human PBMC by VPD450 staining based flow cytometry
Outline: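 Ratio of the MTT cytotoxicity IC50 (72 h, stimulated PBMC) to the VPD450 antiproliferative EC50 (72 h, stimulated PBMC), both from fitted concentration-response curves.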

PBMC = assay: Immunosuppression-mediated antiproliferative activity against anti-CD3/anti-CD28-stimulated human PBMC cells assessed as inhibition of cell growth incubated for 72 hrs in presence of GMP by VPD450 staining based flow cytometry; type: functional
Outline: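 VPD450-stained PBMC, 50×10^3 cells/well, anti-CD3/anti-CD28 stimulation, serial compound dilutions plus GMP at 50 μM in the well. Incubated 72 h at 37 °C, 5% CO2, in triplicate. Proliferation read by flow cytometry as dye dilution and expressed relative to controls.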

Jurkat [7] = assay: Immunosuppression-mediated cytotoxicity against human Jurkat T cells assessed as reduction in cell viability at 1 mg/ml incubated for 48 hrs by MTT assay relative to control; type: cell-based
Outline: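 Jurkat cells (RPMI-1640, 10% FBS) plated at 50×10^3 cells/well and exposed to 1 mg/mL compound (1 mg in 20 μL DMSO, made up to 1 mL with medium). 48 h at 37 °C, 5% CO2, in triplicate. MTT (5 mg/mL stock) for 3 h, acidified isopropanol, A570. Viability calculated at that concentration.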

COC(=O)[C@@H](CCCNC(=N)N[N+](=O)[O-])NC(=O)CC/C(C)=C/Cc1c(O)c2c(c(C)c1OC)COC2=O
IC50 (Jurkat [1]): 572 µM
IC50 [2]: 71 µM
EC50 (Jurkat [3]): 69 µM
EC50 [4]: 95.6 µM
Ratio IC50/EC50 [5]: 8.2
Ratio IC50/EC50 [6]: 0.7
Activity (PBMC): inactive

COC(=O)[C@H](NC(=O)CC/C(C)=C/Cc1c(O)c2c(c(C)c1OC)COC2=O)[C@H](C)O
IC50 (Jurkat [1]): 115 µM
IC50 [2]: 69 µM
EC50 (Jurkat [3]): 14 µM
EC50 [4]: 9 µM
Ratio IC50/EC50 [5]: 8.3
Ratio IC50/EC50 [6]: 7.3
Activity (PBMC): inactive

COc1c(C)c2c(c(O)c1C/C=C(\C)CCC(=O)N[C@H](CCCNC(=N)N[N+](=O)[O-])C(=O)O)C(=O)OC2
IC50 [2]: 422 µM
Activity (Jurkat [7]): 75.14%
EC50 (Jurkat [3]): 1040 µM
EC50 [4]: 588 µM
Ratio IC50/EC50 [6]: 0.7
Activity (PBMC): inactive

COc1c(C)c2c(c(O)c1C/C=C(\C)CCC(=O)N[C@@H](C(=O)O)[C@H](C)O)C(=O)OC2
IC50 (Jurkat [1]): 229 µM
IC50 [2]: 118 µM
EC50 (Jurkat [3]): 21.4 µM
EC50 [4]: 122 µM
Ratio IC50/EC50 [5]: 11
Ratio IC50/EC50 [6]: 1
Activity (PBMC): inactive

COC(=O)[C@H](CCCNC(=N)N[N+](=O)[O-])NC(=O)CC/C(C)=C/Cc1c(O)c2c(c(C)c1OC)COC2=O
IC50 (Jurkat [1]): 347 µM
IC50 [2]: 14 µM
EC50 (Jurkat [3]): 22.3 µM
EC50 [4]: 77 µM
Ratio IC50/EC50 [5]: 16
Ratio IC50/EC50 [6]: 0.2
Activity (PBMC): inactive

CC[C@H](C)[C@H](NC(=O)CC/C(C)=C/Cc1c(O)c2c(c(C)c1OC)COC2=O)C(=O)O
IC50 (Jurkat [1]): 73.7 µM
IC50 [2]: 20.9 µM
EC50 (Jurkat [3]): 2.3 µM
EC50 [4]: 9 µM
Ratio IC50/EC50 [5]: 33
Ratio IC50/EC50 [6]: 2.3
Activity (PBMC): inactive

COC(=O)[C@H](CCCNC(=N)N[N+](=O)[O-])NC(=O)[C@@H]1CCCN1C(=O)[C@H](CCCCNC(=O)CCN)NC(=O)[C@@H](NC(=O)CC/C(C)=C/Cc1c(O)c2c(c(C)c1OC)COC2=O)[C@@H](C)O (Mycophenolyl-TK(βAla)P[Arg(NO2)]-OMe)
IC50 (Jurkat [1]): 1020 µM
IC50 [2]: 526 µM
EC50 (Jurkat [3]): 941 µM
EC50 [4]: 211 µM
Ratio IC50/EC50 [5]: 1.1
Ratio IC50/EC50 [6]: 2.5
Activity (PBMC): inactive

COC(=O)[C@@H](NC(=O)[C@H](CCCCNC(=O)[C@H](C)N)NC(=O)[C@@H]1CCCN1C(=O)[C@H](CCCNC(=N)N[N+](=O)[O-])NC(=O)CC/C(C)=C/Cc1c(O)c2c(c(C)c1OC)COC2=O)[C@@H](C)O (Mycophenolyl-[Arg(NO2)]PK(Ala)T-OMe)
IC50 [2]: 750 µM
Activity (Jurkat [7]): 53.9%
EC50 (Jurkat [3]): 839 µM
EC50 [4]: 168 µM
Ratio IC50/EC50 [6]: 4.5
Activity (PBMC): inactive

COC(=O)[C@H](CCCNC(=N)N[N+](=O)[O-])NC(=O)[C@@H]1CCCN1C(=O)[C@H](CCCCNC(=O)CN)NC(=O)[C@@H](NC(=O)CC/C(C)=C/Cc1c(O)c2c(c(C)c1OC)COC2=O)[C@@H](C)O (Mycophenolyl-TK(Gly)P[Arg(NO2)]-OMe)
IC50 [2]: 628 µM
Activity (Jurkat [7]): 53.4%
EC50 (Jurkat [3]): 1030 µM
EC50 [4]: 590 µM
Ratio IC50/EC50 [6]: 1.1

COC(=O)[C@@H](NC(=O)[C@H](CCCCNC(=O)[C@@H](N)C(C)C)NC(=O)[C@@H]1CCCN1C(=O)[C@H](CCCNC(=N)N[N+](=O)[O-])NC(=O)CC/C(C)=C/Cc1c(O)c2c(c(C)c1OC)COC2=O)[C@@H](C)O (Mycophenolyl-[Arg(NO2)]PK(Val)T-OMe)
IC50 [2]: 548 µM
Activity (Jurkat [7]): 63.35%
EC50 (Jurkat [3]): 556 µM
EC50 [4]: 129 µM
Ratio IC50/EC50 [6]: 4.3
Activity (PBMC): inactive

COc1c(C)c2c(c(O)c1C/C=C(\C)CCC(=O)N[C@@H](CCCNC(=N)N[N+](=O)[O-])C(=O)O)C(=O)OC2
IC50 [2]: 283 µM
Activity (Jurkat [7]): 59.12%
EC50 (Jurkat [3]): 1190 µM
EC50 [4]: 132 µM
Ratio IC50/EC50 [6]: 2.2
Activity (PBMC): inactive
